PglD DTNB – PglD (C. jejuni) enzyme inhibition; purified PglD enzyme, DTNB colorimetric CoA detection; inhibition, % at 12.5 µM; 0.098% of 360,000 active; AID 602405; in the data active = inhibition above about 16%, passing the limit was not always enough; inconclusive = no clear call, values can overlap the other calls
Vif inh – blocks HIV Vif function; HEK293T cells, Vif self-association by quenched fluorescence, imaging, 24 h; inhibition, % at 7.49 µM; 0.35% of 340,000 active; AID 602346; in the data active = inhibition above about 50%, passing the limit was not always enough; inconclusive = no clear call, values can overlap the other calls; inactive = below about 31%
Cneo AK release – Cryptococcus neoformans lysis via adenylate kinase release | C. neoformans lysis, adenylate kinase release luminescence, 4 h; normalised: neutral wells 0, clomiphene wells 100 | lysis activity, % at 15 µM | 0.2% of 360,000 active;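 active = mean lysis activity across replicates of at least 80%, whatever share of replicates individually reach that level; inactive = mean lysis activity below 80%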
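Material – log-phase Cryptococcus neoformans yeast cells · Input – 5 × 10^6 yeast cells/mL · Medium – fresh YPD growth medium · Doses – single compound concentration per well · Timing – static 4 h at 37 °C with compound, 1 h detection · Detection – adenylate kinase release luminescence · Read-out – signal increase indicating cell lysis · Control set – Clomiphene as positive lysis control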
rRNA inh HTS – selective bacterial rRNA inhibition in E. coli; E. coli WT GFP vs humanized-ribosome RFP mutants, fluorescence, 24 h; active compounds read low; DMSO median 0, no signal -100; 1.6% of 350,000 active; GFP signal change (wild-type ribosome), % (no concentration beside the values);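 active = significant combined selectivity score with lowered wild-type GFP, culture density cut under 30%, mutant RFP and density less affected; inactive = any of these conditions unmet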
FGF22 binding – shifts melting point of recombinant human FGF22 | Q9HCT0 | recombinant FGF22 thermal shift, SYPRO orange fluorescence; percent of sucrose octasulfate shift, DMSO zero | activity (Tm shift, normalised), % at 9.99 µM | 1.5% of 340,000 active | AID 651658;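 active = mean Tm shift, scaled 0 neutral to 100 positive control, at about 1.3% or above, every replicate too, limit read from the data; inconclusive = no clear call, values can overlap the other calls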
Target sequence (Q9HCT0 whole entry, looked up): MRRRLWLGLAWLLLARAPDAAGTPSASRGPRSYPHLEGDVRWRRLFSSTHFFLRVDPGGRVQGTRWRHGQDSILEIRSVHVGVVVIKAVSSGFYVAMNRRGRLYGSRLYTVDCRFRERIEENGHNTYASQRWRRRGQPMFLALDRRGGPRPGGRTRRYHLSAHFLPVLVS
PGC1a acetyl inh – modulators of PGC1a acetylation | inhibition, % at 15.6 µM | 0.17% of 350,000 active | U2OS PGC1a acetylation, AlphaScreen anti-acetyl-lysine; with virally co-expressed GCN5 acetyltransferase;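 active = every replicate shows inhibition of at least 40%; inconclusive = mean inhibition at least 40% but some replicate below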
HepG2 cytotox – kills or reduces viability of HepG2 cells | AID 743480 | shares compounds with rRNA inh HTS | 30 tested, under 10 active | ATP luminescence, 72 h | activity change, negative = cytotoxicity, unspecified at 26 µM;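 active = compounds whose fitted half-maximal signal-loss concentration is at most twice their highest valid dose; inconclusive = flat curve with 30 to 70% signal loss, or poor fit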
AID977621 – wild-type E. coli growth inhibition versus H69 humanized strain – H69 mutant RFP, wild-type GFP, cherry-pick, dose response; shares compounds with rRNA inh HTS; fluorescence, 24 h; activity change, negative = inhibition at 50 µM; 1,900 tested, under 10 active;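 active = Wild-type ribosome reporter drop at least double the humanized mutant ribosome reporter drop, growth loss under a set limit; inconclusive = no clear call, values can overlap the other calls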;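 also: wild-type GFP and H69 mutant RFP strains grown together 50/50 in each well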
AID977628 – growth of wild-type and h24-humanized E. coli strains – h24 mutant RFP vs wild-type GFP, cherry-pick, dose response; shares compounds with rRNA inh HTS; E. coli WT GFP strain growth, fluorescence, 24 h; 1,900 tested, under 10 active; activity change, negative = inhibition at 50 µM;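 active = compound lowering the normal-ribosome reporter at least twice as much as the humanized-ribosome reporter, growth loss under a set limit; inconclusive = no clear call, values can overlap the other calls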;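 also: wild-type GFP and h24 humanized RFP strains co-cultured 1 to 1 per well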
Of the large screens only hits and unclear results are named; the others gave an inactive call (follow-up assays come after a bar, where shown). Rows were chosen to be rich in hits. Some 2.9% of all compounds tested hit in one or more screens of this group.

CCCCCCCCNc1ncnc2[nH]ncc12	none (no result: PglD DTNB, Cneo AK release)
Cc1ccc(S(=O)(=O)Nc2ccccc2CNc2cccc(C)n2)cc1	rRNA inh HTS -16 | AID977621 inactive | AID977628 inconclusive
Cc1cc2c(cc1S(=O)(=O)N1CCN(c3ccccc3)CC1)OCCN2C	none (no result: Vif inh)
CC(/C=N/NC(=O)c1ccncc1)=C\c1ccccc1	none
COc1cc(C2CC(=O)Oc3cc(C)cc(C)c32)cc(OC)c1OC (stereo not given)	rRNA inh HTS -22 | AID977628 inactive
Cc1noc(C)c1NC(=O)N(C)C[C@@H]1Oc2ccc(N(C)C)cc2CC(=O)N([C@H](C)CO)C[C@H]1C	none (no result: Vif inh)
O=C(Nc1cccc2c1CCCC2)c1ccco1	rRNA inh HTS -21 (no result: PglD DTNB, Cneo AK release) | AID977621 inactive | AID977628 inactive
COc1cc(NC(=O)COC(=O)CSc2ccccc2F)c(C)cc1[N+](=O)[O-]	none (no result: PglD DTNB, Vif inh, Cneo AK release, PGC1a acetyl inh)
COCCCNc1ccn2nc(-c3ccccc3)cc2n1	rRNA inh HTS -19.5 (no result: PGC1a acetyl inh) | AID977621 inactive
CN(C)CCCOc1ccc(-c2ccc3nncn3c2)cn1	none (no result: PGC1a acetyl inh)
Clc1ccc(C2=NCCn3nc4ccccc4c32)cc1	none
C[C@@H]1CCCCO[C@@H](CN(C)S(=O)(=O)c2ccc(F)cc2)[C@H](C)CN([C@@H](C)CO)C(=O)c2cc(NS(=O)(=O)c3ccccc3)ccc2O1	none (no result: Vif inh)
C[C@@H]1CCCCO[C@H](CN(C)C(=O)Nc2cccc3ccccc23)[C@@H](C)CN([C@H](C)CO)C(=O)c2cc(NC(=O)c3ccncc3)ccc2O1	none (no result: Vif inh)
CCc1cc2c(nc1CC)CCCN2Cc1ccc(Br)cc1	rRNA inh HTS -25.6 (no result: PglD DTNB, Vif inh, Cneo AK release, PGC1a acetyl inh) | AID977621 inactive
Cc1ccc(NC(=O)c2c(C)noc2-c2snnc2C)cc1	rRNA inh HTS -22 (no result: PglD DTNB, Cneo AK release) | AID977628 inconclusive
O=C(Nc1ccc(Cl)cn1)c1ccc([N+](=O)[O-])o1	rRNA inh HTS -21, FGF22 binding 43 (no result: PglD DTNB, Cneo AK release) | AID977621 inactive | AID977628 inactive
CC(=O)c1ccc(Sc2ccccc2N)c([N+](=O)[O-])c1	rRNA inh HTS -15.8 | AID977628 inactive
Cc1nn2c(NCc3ccccn3)cc(C(C)C)nc2c1-c1ccccc1	rRNA inh HTS -21 (no result: PglD DTNB, Cneo AK release) | AID977628 inactive
O=C(Nc1ccc(C(=O)c2ccccc2)cc1)c1ccccc1	rRNA inh HTS -22 | AID977621 inactive
O=C1N2c3ccccc3CCc3cccc(c32)C1(O)C(F)(F)F (stereo not given)	rRNA inh HTS -17 | AID977621 inactive
O=C(CC(=O)NCc1cccnc1)NCc1cccnc1	none (no result: rRNA inh HTS, FGF22 binding)
CCOc1ccc(NC(=O)CSc2nnc(Cn3cnc([N+](=O)[O-])n3)n2C)cc1	none (no result: rRNA inh HTS, FGF22 binding, PGC1a acetyl inh)
Cc1ccc(CCN2C(=O)c3ccccc3C2C(=O)NCc2cccnc2)cc1 (stereo not given)	rRNA inh HTS -38 | AID977621 inactive | AID977628 inconclusive
CC(C)OCCCNC(=O)c1ccc(CS(=O)(=O)c2cccc(C(F)(F)F)c2)o1	rRNA inh HTS -19 | AID977621 inactive | AID977628 inconclusive
CO[C@@H]1CN(C)C(=O)c2cc(NC(=O)Nc3cc(F)ccc3F)ccc2OC[C@H](C)N(C(=O)c2cnccn2)C[C@H]1C	none (no result: Vif inh)
CCN(c1ccccc1)S(=O)(=O)c1ccc(OC)c(NC(=O)C2CC(=O)N(Cc3ccccc3)C2)c1 (stereo not given)	rRNA inh HTS -31 (no result: PglD DTNB, Cneo AK release) | AID977628 inconclusive
C[C@@H]1CCCCO[C@H](CN(C)Cc2ccc3c(c2)OCO3)[C@H](C)CN([C@@H](C)CO)C(=O)c2cc(NC(=O)C3CCCCC3)ccc2O1	none (no result: Vif inh, PGC1a acetyl inh)
CCCNC(=S)Nc1ccc(Cl)cc1C	none (no result: PglD DTNB, Cneo AK release, rRNA inh HTS, FGF22 binding, PGC1a acetyl inh)
C[C@H](CO)N1C[C@H](C)[C@H](CN(C)S(=O)(=O)c2ccc3c(c2)OCCCO3)OCc2cn(nn2)CCCC1=O	none (no result: Vif inh)
COc1ccc(/C=C/c2nc3ccccc3n2Cc2ccccc2OC)cc1	rRNA inh HTS -26 (no result: PglD DTNB, Cneo AK release, PGC1a acetyl inh) | AID977621 inactive | AID977628 inactive
Cc1ccc(C)c(NC(=O)CSc2nc3nc(-c4cccs4)cc(C(F)(F)F)c3c(=O)[nH]2)c1	rRNA inh HTS -19.9 | HepG2 cytotox inactive | AID977628 inconclusive
O=C1c2ccccc2C(c2nnnn2C2CCCCC2)N1CCc1ccc(O)cc1 (stereo not given)	rRNA inh HTS -17.9 (no result: PglD DTNB, Vif inh, Cneo AK release, PGC1a acetyl inh) | AID977621 inactive | AID977628 inactive
O=C(Cc1coc2ccc3ccccc3c12)Nc1nccs1	none (no result: rRNA inh HTS, FGF22 binding)
Cc1cc(=O)c2ccccc2n1CC(=O)NCc1ccccc1	none (no result: rRNA inh HTS, FGF22 binding)
CCC(C)C(=O)Nc1nc2ccc(OC)cc2s1 (stereo not given)	rRNA inh HTS -21.5 | AID977621 inactive
O=C(C[C@@H]1CC[C@H](NC(=O)c2ccncc2)[C@H](CO)O1)Nc1ccc(-c2ccccc2)cc1	none (no result: PglD DTNB, Vif inh, Cneo AK release, FGF22 binding, PGC1a acetyl inh)
COCC(=O)N1[C@@H]2CN(C(=O)c3ccncc3)c3ccccc3[C@@H]2[C@@H]1CO	none (no result: Vif inh)
CC(=O)c1ccc(-c2cccc([C@H]3[C@@H]4C=CC[C@@H](C)[C@@H]4C(=O)N3Cc3ccccc3)c2)cc1	rRNA inh HTS -19 (no result: Vif inh) | AID977621 inactive | AID977628 inactive
O=C(NCc1ccccc1)c1ccc(-c2ccccc2F)o1	rRNA inh HTS -37.5 | AID977621 inactive | AID977628 inconclusive
O=C(c1ccccn1)N1CC2(C1)[C@H](c1ccccc1)[C@@H](CO)N2C(=O)C1CC1	none (no result: PglD DTNB, Vif inh, Cneo AK release)
CNC[C@@H]1Oc2cc(C#Cc3ccccc3OC)ccc2S(=O)(=O)N([C@@H](C)CO)C[C@H]1C	none (no result: Vif inh)
C[C@@H]1CN([C@@H](C)CO)C(=O)c2cc(NC(=O)Nc3ccccc3)ccc2O[C@@H](C)CCCCO[C@@H]1CN(C)C(=O)CCCN(C)C	none (no result: Vif inh)
NC(=O)c1ccccc1OCCOc1ccc(Br)cc1	rRNA inh HTS -26 (no result: PglD DTNB) | AID977621 inactive | AID977628 inactive
CCn1nc(C)c(Br)c1-c1nc(CS(=O)(=O)c2ccsc2)no1	Vif inh 56.0, rRNA inh HTS -34.2 | AID977621 inactive | AID977628 inconclusive
